ChEMBL document CHEMBL1269008, “Electron density guided fragment-based lead discovery of ketohexokinase inhibitors” (J Med Chem, 2010)
Values after ≈ are worked out from the molar mass of the structure shown.

What was measured:
[1] = Clearance in Sprague-Dawley rat at 2 mg/kg, iv and 10 mg/kg, po; type: ADME, organism-based; conditions: in vivo
In short: (§1)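 Male SPF Sprague-Dawley rats (~250 g), n=4, vehicle 20% HPBCD at pH 4.5. Dosing was 2.0 mg/kg iv into the jugular vein, with blood taken at 7 and 20 min and 1, 2, 4, 8 and 24 h. Oral arm was 10 mg/kg by gastric intubation. Parameters came from each animal's plasma profile.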

[2] = Aqueous solubility of the compound in water; type: physicochemical
[3] = Cmax in Sprague-Dawley rat at 10 mg/kg, po; type: ADME, organism-based; parameters: dose 10 mg/kg, route oral; conditions: in vivo
In short: (§2)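 Male SPF Sprague-Dawley rats (~250 g), n=4. HCl salt dissolved in 20% HPBCD, adjusted to pH 4.5 with NaOH. 10 mg/kg by gastric intubation. Blood sampled at 0.5, 1, 2, 4, 8 and 24 h. Parameters derived from each animal's plasma concentration-time profile by limited PK analysis.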

[4] = Aqueous solubility of the compound in phosphate buffered saline at pH 2; type: physicochemical
[5] = Metabolic stability in rat liver microsomes after 10 mins; type: ADME, Microsome; conditions: read-out: Stability
[6] = molecular target: Cytochrome P450 2D6 (Homo sapiens, UniProt P10635); assay: Inhibition of human recombinant CYP2D6; type: ADME
Cytochrome P450 2D6, sequence (P10635 whole entry): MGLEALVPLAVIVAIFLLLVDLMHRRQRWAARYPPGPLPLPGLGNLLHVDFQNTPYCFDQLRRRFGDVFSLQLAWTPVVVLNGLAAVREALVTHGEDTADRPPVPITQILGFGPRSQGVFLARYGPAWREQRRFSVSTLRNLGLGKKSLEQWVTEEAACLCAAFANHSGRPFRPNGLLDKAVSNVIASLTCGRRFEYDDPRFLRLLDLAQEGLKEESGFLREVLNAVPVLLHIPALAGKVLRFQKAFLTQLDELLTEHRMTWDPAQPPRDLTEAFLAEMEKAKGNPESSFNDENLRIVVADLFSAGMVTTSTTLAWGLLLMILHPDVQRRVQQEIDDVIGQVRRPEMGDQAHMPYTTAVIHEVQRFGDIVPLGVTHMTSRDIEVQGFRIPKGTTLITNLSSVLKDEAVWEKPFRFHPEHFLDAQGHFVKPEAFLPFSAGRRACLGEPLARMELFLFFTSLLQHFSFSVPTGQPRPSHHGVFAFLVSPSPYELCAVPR

[7] = Inhibition of PKA at 10 uM
In short: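 Commercial panel of 200 protein kinases, with compound at 10 μM and ATP at 10 μM. Percent inhibition is from a single concentration.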

[8] = Permeability from apical to basolateral side of human Caco-2 cells; type: ADME, cell-based
In short: (§3)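 Caco-2 monolayers cultured 21 days on Transwells. Compound at 10 μM in HBSS with 25 mM HEPES pH 7.4, added to the apical or basolateral side. Lucifer Yellow in donor buffer checked monolayer integrity. After 1 h at 37 °C, both chambers were sampled into acetonitrile with internal standard and measured by LC-MS/MS to calculate Papp.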

[9] = molecular target: T1, 5-hydroxytryptamine receptor 1A (Homo sapiens) (UniProt P08908); assay: Inhibition of 5HT1A at 10 uM
T1 sequence (whole entry): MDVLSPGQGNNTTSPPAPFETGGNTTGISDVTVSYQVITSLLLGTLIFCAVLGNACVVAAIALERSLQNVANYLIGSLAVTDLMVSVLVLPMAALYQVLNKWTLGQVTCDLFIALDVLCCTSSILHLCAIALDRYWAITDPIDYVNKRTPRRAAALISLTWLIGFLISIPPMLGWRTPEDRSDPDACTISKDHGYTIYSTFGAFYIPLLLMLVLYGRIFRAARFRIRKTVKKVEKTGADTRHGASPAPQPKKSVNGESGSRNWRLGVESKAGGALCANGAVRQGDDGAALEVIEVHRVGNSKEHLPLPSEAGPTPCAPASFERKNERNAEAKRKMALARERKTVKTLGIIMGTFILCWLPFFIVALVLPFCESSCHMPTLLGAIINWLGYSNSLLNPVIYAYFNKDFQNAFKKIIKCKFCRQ

[10] = molecular target: Cytochrome P450 3A4 (Homo sapiens, UniProt P08684); assay: Inhibition of human recombinant CYP3A4; type: ADME
Cytochrome P450 3A4, sequence (P08684 whole entry): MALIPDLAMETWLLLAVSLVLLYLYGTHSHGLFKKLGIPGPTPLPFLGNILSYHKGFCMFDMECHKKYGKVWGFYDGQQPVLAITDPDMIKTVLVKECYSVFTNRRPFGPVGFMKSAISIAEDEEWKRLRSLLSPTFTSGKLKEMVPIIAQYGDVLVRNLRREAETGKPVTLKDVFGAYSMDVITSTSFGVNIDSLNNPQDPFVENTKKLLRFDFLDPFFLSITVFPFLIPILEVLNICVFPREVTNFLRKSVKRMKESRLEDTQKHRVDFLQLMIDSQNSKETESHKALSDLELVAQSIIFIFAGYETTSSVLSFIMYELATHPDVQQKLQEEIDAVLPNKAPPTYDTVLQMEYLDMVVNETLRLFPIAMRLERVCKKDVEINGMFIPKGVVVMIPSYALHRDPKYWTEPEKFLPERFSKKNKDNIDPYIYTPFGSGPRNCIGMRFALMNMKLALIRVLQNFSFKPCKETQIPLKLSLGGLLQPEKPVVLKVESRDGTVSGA

[11] = Aqueous solubility of the compound in phosphate buffered saline at pH 7.4; type: physicochemical
[12] = molecular target: 5-hydroxytryptamine receptor 2B (Homo sapiens) (UniProt P41595); assay: Inhibition of 5HT2B at 10 uM
5-hydroxytryptamine receptor 2B (Homo sapiens), sequence (P41595 whole entry): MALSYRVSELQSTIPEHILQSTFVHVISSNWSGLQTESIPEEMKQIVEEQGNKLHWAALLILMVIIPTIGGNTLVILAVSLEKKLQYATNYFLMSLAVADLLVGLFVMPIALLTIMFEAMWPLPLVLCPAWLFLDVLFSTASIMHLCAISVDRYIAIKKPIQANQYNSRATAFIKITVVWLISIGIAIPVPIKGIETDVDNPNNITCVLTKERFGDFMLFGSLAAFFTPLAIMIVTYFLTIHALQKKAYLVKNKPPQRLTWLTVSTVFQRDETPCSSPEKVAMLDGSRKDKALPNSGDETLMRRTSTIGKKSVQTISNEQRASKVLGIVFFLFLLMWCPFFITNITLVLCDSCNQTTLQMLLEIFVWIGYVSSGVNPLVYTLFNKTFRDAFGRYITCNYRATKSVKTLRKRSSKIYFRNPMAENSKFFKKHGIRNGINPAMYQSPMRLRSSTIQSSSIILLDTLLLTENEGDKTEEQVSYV

[13] = Oral bioavailability in Sprague-Dawley rat at 10 mg/kg; type: ADME, organism-based; conditions: in vivo; in short: as §2
[14] = Permeability from basolateral to apical side of human Caco-2 cells; type: ADME, cell-based; in short: as §3
[15] = Aqueous solubility of the compound in […]; type: physicochemical
[16] = Volume of distribution in Sprague-Dawley rat at 2 mg/kg, iv and 10 mg/kg, po; type: ADME, organism-based; conditions: in vivo; in short: as §1
[17] = molecular target: Cytochrome P450 2C19 (Homo sapiens, UniProt P33261); assay: Inhibition of human recombinant CYP2C19; type: ADME
Cytochrome P450 2C19, sequence (P33261 whole entry): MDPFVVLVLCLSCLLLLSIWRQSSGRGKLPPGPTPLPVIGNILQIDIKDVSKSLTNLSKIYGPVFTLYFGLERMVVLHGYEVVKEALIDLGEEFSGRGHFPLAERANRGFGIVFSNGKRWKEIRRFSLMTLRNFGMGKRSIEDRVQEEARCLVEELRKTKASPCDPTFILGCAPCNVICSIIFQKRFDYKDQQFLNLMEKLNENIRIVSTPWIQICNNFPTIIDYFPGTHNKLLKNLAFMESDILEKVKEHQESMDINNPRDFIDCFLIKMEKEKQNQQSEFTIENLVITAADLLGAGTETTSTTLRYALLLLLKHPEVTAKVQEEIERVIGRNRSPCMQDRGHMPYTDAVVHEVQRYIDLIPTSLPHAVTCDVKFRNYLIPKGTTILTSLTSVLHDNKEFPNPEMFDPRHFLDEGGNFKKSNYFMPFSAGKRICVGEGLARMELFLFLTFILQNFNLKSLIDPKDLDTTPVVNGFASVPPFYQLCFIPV

[18] = molecular target: T2, Cytochrome P450 1A2 (Homo sapiens, UniProt P05177); assay: Inhibition of human recombinant CYP1A2; type: ADME
T2 sequence (P05177 whole entry): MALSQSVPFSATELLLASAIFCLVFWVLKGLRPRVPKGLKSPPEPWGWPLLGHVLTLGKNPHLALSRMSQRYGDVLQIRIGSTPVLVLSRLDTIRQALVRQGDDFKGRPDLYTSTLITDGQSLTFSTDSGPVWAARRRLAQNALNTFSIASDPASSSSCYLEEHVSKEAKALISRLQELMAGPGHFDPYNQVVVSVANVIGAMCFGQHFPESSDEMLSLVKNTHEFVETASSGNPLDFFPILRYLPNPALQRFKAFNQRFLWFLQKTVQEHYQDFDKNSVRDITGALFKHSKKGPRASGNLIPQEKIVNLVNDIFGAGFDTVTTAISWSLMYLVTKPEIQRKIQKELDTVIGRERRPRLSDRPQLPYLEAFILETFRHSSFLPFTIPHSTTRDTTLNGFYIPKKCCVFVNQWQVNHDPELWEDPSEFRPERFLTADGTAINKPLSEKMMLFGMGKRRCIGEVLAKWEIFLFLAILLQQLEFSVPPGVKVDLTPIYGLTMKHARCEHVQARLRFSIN

[19] = AUClast in Sprague-Dawley rat at 10 mg/kg, po; type: ADME, organism-based; parameters: time 0 - last, dose 10 mg/kg, route oral; conditions: plasma; in short: as §2
[20] = molecular target: Cytochrome P450 2C9 (Homo sapiens, UniProt P11712); assay: Inhibition of human recombinant CYP2C9; type: ADME
Cytochrome P450 2C9, sequence (P11712 whole entry): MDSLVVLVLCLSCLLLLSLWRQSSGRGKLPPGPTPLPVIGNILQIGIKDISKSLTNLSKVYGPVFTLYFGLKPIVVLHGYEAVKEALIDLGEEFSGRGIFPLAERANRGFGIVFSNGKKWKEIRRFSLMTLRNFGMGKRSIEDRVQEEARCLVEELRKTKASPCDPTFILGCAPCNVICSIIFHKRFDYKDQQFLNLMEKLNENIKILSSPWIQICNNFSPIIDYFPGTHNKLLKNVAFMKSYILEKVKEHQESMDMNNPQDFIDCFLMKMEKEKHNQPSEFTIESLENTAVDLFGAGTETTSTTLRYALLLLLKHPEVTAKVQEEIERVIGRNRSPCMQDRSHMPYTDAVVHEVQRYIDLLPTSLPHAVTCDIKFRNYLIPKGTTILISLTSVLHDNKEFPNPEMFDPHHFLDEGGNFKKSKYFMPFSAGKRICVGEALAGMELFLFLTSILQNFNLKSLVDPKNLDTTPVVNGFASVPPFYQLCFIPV

[21] = molecular target: 5-hydroxytryptamine receptor 7 (Homo sapiens) (UniProt P34969); assay: Inhibition of 5HT7 at 10 uM
5-hydroxytryptamine receptor 7 (Homo sapiens), sequence (P34969 whole entry): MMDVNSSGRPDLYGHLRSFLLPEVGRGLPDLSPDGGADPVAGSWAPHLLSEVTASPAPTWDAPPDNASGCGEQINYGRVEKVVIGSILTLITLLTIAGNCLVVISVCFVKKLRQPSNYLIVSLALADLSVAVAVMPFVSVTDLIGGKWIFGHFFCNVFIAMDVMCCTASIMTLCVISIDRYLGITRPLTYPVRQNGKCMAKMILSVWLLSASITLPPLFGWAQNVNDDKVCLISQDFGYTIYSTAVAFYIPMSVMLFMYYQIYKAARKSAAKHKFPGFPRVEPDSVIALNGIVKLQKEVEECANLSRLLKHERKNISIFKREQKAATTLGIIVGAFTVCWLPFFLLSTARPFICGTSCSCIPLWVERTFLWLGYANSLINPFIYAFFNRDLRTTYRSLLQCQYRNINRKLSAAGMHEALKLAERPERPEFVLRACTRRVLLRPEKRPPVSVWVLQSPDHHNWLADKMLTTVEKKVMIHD

[22] = Metabolic stability in human liver microsomes after 10 mins; type: ADME, Microsome; conditions: read-out: Stability

clearance [1]: 11.6 mL/min/kg
solubility [2]: 40.7 µM (≈ 14.9 µg/mL)
Cmax [3]: 529 ng/mL
solubility [4]: 35.3 µM (≈ 12.9 µg/mL)
remaining at 10 min [5]: 95%
IC50 [6]: > 10 µM
inhibition [7]: 99%
Papp A→B [8]: 1.65 ×10⁻⁶ cm/s
inhibition [9]: 83%
IC50 [10]: > 10 µM
solubility [11]: 45.2 µM (≈ 16.6 µg/mL)
inhibition [12]: 91%
bioavailability [13]: 75.4%
Papp B→A [14]: 9.47 ×10⁻⁶ cm/s
solubility [15]: 40 µM (≈ 14.7 µg/mL)
Vd [16]: 8.53 L/kg
IC50 [17]: > 10 µM
IC50 [18]: > 10 µM
AUC(0-t) [19]: 9030 ng·h/mL
IC50 [20]: > 10 µM
inhibition [21]: 95%
remaining at 10 min [22]: 96%
Compound: CSc1nn(-c2ccccc2)c2cc(NC(=O)C3CCNCC3)ccc12
